Source: ChEMBL document CHEMBL4038311, “An Ursolic Acid Derived Small Molecule Triggers Cancer Cell Death through Hyperstimulation of Macropinocytosis” (J Med Chem, 2017)
The source made the active and inactive calls. The calls are words filed in the database; no cut-off is given here.

Assays:
HT-1080 [1] = test: Anticancer activity against human HT1080 cells assessed as cell viability at 20 uM after 48 hrs by CCK8 assay relative to control; type: functional; conditions: HT-1080, 48 h, read-out: Activity
Summary of the method: (§1)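 Cells (5000/well, pre-incubated overnight) exposed to 20 µM for 48 h. CCK-8 absorbance read at 450 nm. Viability given as percent of vehicle (DMSO) control, mean ± SD. Six parallel wells per condition, at least three independent repeats.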

HeLa [2] = test: Anticancer activity against human HeLa cells assessed as vacuole formation at 20 uM after 24 hrs by phase contrast microscopic analysis; type: functional, cell-based
HepG2 [3] = test: Anticancer activity against human HepG2 cells assessed as vacuole formation at 20 uM after 24 hrs by phase contrast microscopic analysis; type: functional, cell-based
HT-1080 [4] = test: Anticancer activity against human HT1080 cells assessed as vacuole formation at 20 uM after 24 hrs by phase contrast microscopic analysis; type: functional, cell-based
MCF7 [5] = test: Anticancer activity against human MCF7 cells assessed as vacuole formation at 20 uM after 24 hrs by phase contrast microscopic analysis; type: functional, cell-based
SK-N-MC [6] = test: Anticancer activity against human SK-N-MC cells assessed as vacuole formation at 20 uM after 24 hrs by phase contrast microscopic analysis; type: functional, cell-based
HeLa [7] = test: Anticancer activity against human HeLa cells assessed as cell viability at 20 uM after 48 hrs by CCK8 assay relative to control; type: functional; conditions: read-out: Activity; summary of the method: as §1
HepG2 [8] = test: Anticancer activity against human HepG2 cells assessed as cell viability at 20 uM after 48 hrs by CCK8 assay relative to control; type: functional; conditions: HepG2, 48 h, read-out: Activity; summary of the method: as §1
MCF7 [9] = test: Anticancer activity against human MCF7 cells assessed as cell viability at 20 uM after 48 hrs by CCK8 assay relative to control; type: functional; conditions: MCF7, 48 h, read-out: Activity; summary of the method: as §1
SK-N-MC [10] = test: Anticancer activity against human SK-N-MC cells assessed as cell viability at 20 uM after 48 hrs by CCK8 assay relative to control; type: functional; conditions: read-out: Activity; summary of the method: as §1
HeLa [11] = test: Anticancer activity against human HeLa cells assessed as decrease in cell viability at 100 nM preincubated cells with Z-VAD-FMK for 1 hr followed by compound addition measured after 48 hrs by CCK8 assay; type: functional, cell-based
HeLa [12] = test: Induction of apoptosis in human HeLa cells assessed as increase in cleaved caspase-3 levels at 100 nM after 24 to 48 hrs by Western blot analysis; type: functional, cell-based
HeLa [13] = test: Induction of apoptosis in human HeLa cells assessed as increase in cleaved PARP1 levels at 100 nM after 24 to 48 hrs by Western blot analysis; type: functional, cell-based

SMILES	viability at 20 µM (HT-1080 [1]) [%]	Activity (HeLa [2])	Activity (HepG2 [3])	Activity (HT-1080 [4])	Activity (MCF7 [5])	Activity (SK-N-MC [6])	viability at 20 µM (HeLa [7]) [%]	viability at 20 µM (HepG2 [8]) [%]	viability at 20 µM (MCF7 [9]) [%]	viability at 20 µM (SK-N-MC [10]) [%]	Activity (HeLa [11])	Activity (HeLa [12])	Activity (HeLa [13])
C[C@H]1[C@H](C)CC[C@]2(C(=O)O)CC[C@]3(C)C(=CC[C@@H]4[C@@]5(C)Cc6cnn(-c7cccc(C#N)c7)c6C(C)(C)[C@@H]5CC[C@]43C)[C@H]12	37.5	Active	Active	Active	Active	Active	37.3	29.3	28.1	31	–	–	–
CC(=O)O[C@H]1C(=O)[C@@]2(C)[C@H]([C@H](OC(=O)c3ccccc3)[C@]3(O)C[C@H](OC(=O)[C@H](O)[C@@H](NC(=O)c4ccccc4)c4ccccc4)C(C)=C1C3(C)C)[C@]1(OC(C)=O)CO[C@@H]1C[C@@H]2O	–	–	–	–	–	–	–	–	–	–	inactive	Active	Active
C[C@H]1[C@H](C)CC[C@]2(C(=O)O)CC[C@]3(C)C(=CC[C@@H]4[C@@]5(C)Cc6cnn(-c7cccc(F)c7)c6C(C)(C)[C@@H]5CC[C@]43C)[C@H]12	33.5	inactive	inactive	inactive	inactive	inactive	33.3	29.5	46.6	24.6	–	–	–
C[C@H]1[C@H](C)CC[C@]2(C(=O)O)CC[C@]3(C)C(=CC[C@@H]4[C@@]5(C)CC[C@H](O)C(C)(C)[C@@H]5CC[C@]43C)[C@H]12 [URSOLIC ACID]	39.4	inactive	inactive	inactive	inactive	inactive	43.3	34.1	57.6	67.2	–	–	–
C[C@H]1[C@H](C)CC[C@]2(C(=O)O)CC[C@]3(C)C(=CC[C@@H]4[C@@]5(C)Cc6cnn(-c7ccc(F)cc7)c6C(C)(C)[C@@H]5CC[C@]43C)[C@H]12	27.3	Active	Active	Active	Active	Active	24.4	58.6	34.3	39.4	–	–	–
C[C@H]1[C@H](C)CC[C@]2(C(=O)O)CC[C@]3(C)C(=CC[C@@H]4[C@@]5(C)Cc6cnn(CC7CC7)c6C(C)(C)[C@@H]5CC[C@]43C)[C@H]12	23.5	inactive	inactive	inactive	inactive	inactive	19.9	33.9	33.4	33.9	–	–	–
C[C@H]1[C@H](C)CC[C@]2(C(=O)O)CC[C@]3(C)C(=CC[C@@H]4[C@@]5(C)Cc6cnn(-c7ccccc7)c6C(C)(C)[C@@H]5CC[C@]43C)[C@H]12	38.7	inactive	inactive	inactive	inactive	inactive	40.9	60.1	46.5	57.4	–	–	–
C[C@H]1[C@H](C)CC[C@]2(C(=O)O)CC[C@]3(C)C(=CC[C@@H]4[C@@]5(C)Cc6cnn(C7CCCC7)c6C(C)(C)[C@@H]5CC[C@]43C)[C@H]12	27.9	Active	Active	Active	Active	Active	30.8	44.6	36.2	31.4	–	–	–
C[C@H]1[C@H](C)CC[C@]2(C(=O)O)CC[C@]3(C)C(=CC[C@@H]4[C@@]5(C)Cc6cnn(-c7ccncc7)c6C(C)(C)[C@@H]5CC[C@]43C)[C@H]12	30.9	inactive	inactive	inactive	inactive	inactive	54.2	56.8	39.7	79.9	–	–	–
C[C@H]1[C@H](C)CC[C@]2(C(=O)O)CC[C@]3(C)C(=CC[C@@H]4[C@@]5(C)Cc6cnn(CCO)c6C(C)(C)[C@@H]5CC[C@]43C)[C@H]12	39	inactive	inactive	inactive	inactive	inactive	47	57	40.5	63.3	–	–	–
C[C@H]1[C@H](C)CC[C@]2(C(=O)O)CC[C@]3(C)C(=CC[C@@H]4[C@@]5(C)Cc6c(C(F)(F)F)nn(C)c6C(C)(C)[C@@H]5CC[C@]43C)[C@H]12	35.8	Active	Active	Active	Active	Active	44.9	46	47.6	67.4	–	–	–
CCOC(=O)Cn1ncc2c1C(C)(C)[C@@H]1CC[C@]3(C)[C@H](CC=C4[C@@H]5[C@@H](C)[C@H](C)CC[C@]5(C(=O)O)CC[C@]43C)[C@@]1(C)C2	55.2	inactive	inactive	inactive	inactive	inactive	44.2	43.7	28.9	66.6	–	–	–
C[C@H]1[C@H](C)CC[C@]2(C(=O)O)CC[C@]3(C)C(=CC[C@@H]4[C@@]5(C)Cc6cnn(C)c6C(C)(C)[C@@H]5CC[C@]43C)[C@H]12	35.8	Active	Active	Active	Active	Active	44.9	46	47.6	67.4	–	–	–
